Screening results as filed in PubChem BioAssay.
Most compounds without a hit are left out; they make up all but 4.8% or so of the library.
Jurkat NFkB inh: inhibitors of the PMA/ionomycin-induced NF-kB reporter in Jurkat cells; 330,000 compounds, 0.53% hits; PMA/ionomycin-induced NF-kB luciferase reporter, luminescence; inhibition, % at 4 µM; in the data active = inhibition above about 50%
HSF-1 act: increases HSF-1 driven luciferase reporter signal. NIH3T3-HGL HSF-1 luciferase reporter, MG132, 8 h; 100% = twice DMSO control signal. activation, % at 9 µM. 300,000 compounds, 1.7% hits;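 active = mean replicate activation of at least 50% with a set share of replicates each reaching 50%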;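 also: 0% = median of the neutral control wells and 100% = twice that signal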
HSF1 inh: HSF1 inhibition; NIH3T3-HGL HSE-luciferase, MG132-induced, luminescence 8 h; stronger effect = lower value; activity change, negative = inhibition, % at 7.5 µM (by protocol); 300,000 compounds, 0.77% hits; AID 2098;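 active = more than half of replicate wells show activity change below -50%, luminescence cut by over half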;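 also: luciferase reports HSF-1 transcriptional activity via heat shock element; 0% = median of DMSO wells and -100% = zero luminescence signal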
697 NFkB inh: lowers PMA/ionomycin-induced NF-kB signal in 697 B cells; inhibition, % at 4 µM; 330,000 compounds, 0.33% hits; 697 B-cell NF-kB luciferase reporter, 16 h; in the data active = inhibition above about 35%
T cruzi inh: blocks replication of Trypanosoma cruzi; T. cruzi beta-gal in NIH3T3, luminescence, 90 h; inhibition, % (concentration not given with the values); 300,000 compounds, 1.4% hits;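 active = mean inhibition across valid replicates above about 55%, limit read from the data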;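 also: signal also drops with host cell toxicity which is not excluded here; 0% = plate median of DMSO wells and 100% = zero luminescence signal; higher percent means less beta-gal luminescence so fewer parasites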
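Assay system: NIH/3T3 host cells with β-galactosidase reporter T. cruzi; input: 5,000 host fibroblasts per well; compound: single 50 nL compound addition per well in DMSO; timing: ≥90 h infection period, 3 h prior cell attachment; measured by: GalScreen β-gal luminescence, detergent lysis, 60 min; evaluation: percent inhibition of parasite-derived β-gal signal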
GPR7 antag: antagonists of human GPR7 (neuropeptides B/W receptor 1); 290,000 compounds, 1.1% hits; GPR7-expressing cells, fluorescence antagonist assay; AID 1861; inhibition, % at 4.4 µM; P48145; in the data active = inhibition above about 16%, passing the limit was not always enough;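 also: cells stimulated with the agonist NPW; 0% = agonist with vehicle and 100% = vehicle without agonist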
Target sequence (P48145 whole entry, looked up): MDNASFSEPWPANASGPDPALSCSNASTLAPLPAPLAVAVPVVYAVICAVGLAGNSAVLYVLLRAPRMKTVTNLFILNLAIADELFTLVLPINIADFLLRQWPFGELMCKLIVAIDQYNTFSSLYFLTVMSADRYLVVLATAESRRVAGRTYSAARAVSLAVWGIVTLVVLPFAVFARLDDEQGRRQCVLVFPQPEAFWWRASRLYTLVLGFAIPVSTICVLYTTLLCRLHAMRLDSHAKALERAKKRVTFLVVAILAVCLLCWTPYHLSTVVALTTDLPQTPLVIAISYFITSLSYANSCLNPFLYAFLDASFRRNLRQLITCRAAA
* hit, by the source's call; / = no result shown.

SMILES	Jurkat NFkB inh	HSF-1 act	HSF1 inh	697 NFkB inh	T cruzi inh	GPR7 antag
O=C(NCCc1c[nH]c2ccccc12)c1ccc(Cl)cc1	-69	59*	35	-109	1	7
C=CCn1c(O)c(N=NC(=S)Nc2ccccc2F)c2ccccc21	9	21	11	-3	49	2
CC(=O)Nc1ccc(C(=O)NNC(=O)c2cccc(C)c2)cc1	-7	5	2	5	-10	-6
Cc1ccc(C(=O)N/N=C/c2c(O)ccc3ccccc23)cn1	31	-23	-9	17	67*	-2
COc1ccc(CN2CCN(Cc3nc4ccccc4s3)CC2CCO)c(C)c1C (stereo not given)	-2	-2	-3	-16	61*	4
COc1ccccc1N1CCN(C(=O)C(CC(C)C)NC(=O)C2CCCCC2)CC1 (stereo not given)	17	55*	18	6	0	-17
O=C(Nc1cccc2cccnc12)c1ccc(Cl)cc1	-40	10	21	-19	-11	-18
O=C(CCCn1c(=S)[nH]c2cc3c(cc2c1=O)OCO3)NCCc1ccccc1Cl	16	-5	4	3	14	1
COc1ccc(NC(=O)c2csc3c2CCCC3)cc1	-130	53*	34	-120	-20	2
CCOc1ccccc1NC(=O)CC1(CC(=O)N2CCOCC2)CCCC1	3	/	/	21	/	/
C[C@H](C(=O)NCc1ccccc1)C(=O)c1ccccc1	-13	22	-1	10	-12	4
O=C(Nc1ccccc1)Nc1ccc(F)c([N+](=O)[O-])c1	0	15	0	6	4	33*
COc1ccc(CCNCC(O)COc2cccc(C(C)=O)c2)cc1OC (stereo not given)	-20	-4	4	-5	56*	11
Cc1ccc(CN2CCN(Cc3cc4ccccc4o3)CC2CCO)cc1 (stereo not given)	-5	-82	-75*	2	26	-10
CCN(CC)CCn1c2c(c(SCC(=O)Nc3cccc4ccccc34)nc1=O)CCC2	3	26	4	2	9	/
Cc1ccc(Sc2nc([N+](=O)[O-])nn2C)cc1	-3	-52	-36	5	49	-1
CC(C)(C)c1ccc(S(=O)(=O)N2CCN(CC(O)CN3CCOCC3)CC2)cc1 (stereo not given)	-6	/	/	1	/	/
CCOC(=O)C(C(=O)Nc1cccc(C)c1)C1CCCCC1 (stereo not given)	7	20	17	-7	-2	9
COc1ccc(N2CCN(C(=O)C3CCCN(S(=O)(=O)c4c(C)noc4C)C3)CC2)cc1 (stereo not given)	-7	13	2	-20	14	0
O=C(CCc1nnc(CCCCc2ccccc2)o1)N1CCCCC1CCO (stereo not given)	7	-20	-1	3	-1	-5
Cc1ccc(-c2cn3cccnc3n2)cc1NC(=O)c1ccc(Br)o1	-1	15	-2	2	-8	-4
CCN(CC)P(=O)(Nc1cccc(C(F)(F)F)c1)c1ccc(N(C)C)cc1NC(=O)c1ccco1 (stereo not given)	8	14	6	10	55*	-7
Cc1oc(-c2cc3c(cc2Cl)OCO3)nc1CN1CCCC1c1ccc(F)cc1 (stereo not given)	-9	-60	-52*	-6	6	4
Cc1ccc(S(=O)(=O)c2c(C)cc(C)nc2Cl)c(C)c1	-8	-11	-4	6	59*	5
S=C(N/N=C/c1ccccc1Cl)Nc1ccccc1	-3	72*	30	-5	17	-7
COc1ccc(/C=C/C(=O)NCc2cn(C)nc2C)cc1COc1ccc(Cl)cc1Br	3	-7	-3	4	32	3
Cc1ccc(-n2cc(-c3ccccc3)c3c(N4CCOCC4)ncnc32)cc1	/	-38	-35	/	2	-16
Cc1cccc(N2CCN(C(=O)c3ccc(Cl)c(S(=O)(=O)N4CCc5ccccc5C4)c3)CC2)c1C	6	-11	-1	-25	59*	-12
Cc1ccc(NS(=O)(=O)c2cc(C(=O)N3CCc4ccccc4C3)ccc2Cl)cc1	1	67*	31	-3	20	7
CCCCC(CC)C(=O)Nc1ncc([N+](=O)[O-])s1 (stereo not given)	-2	9	-2	-8	81*	-5
